We go through one compound from ChEMBL document CHEMBL1144710, “epigenetic multiple ligands: mixed histone/protein methyltransferase, acetyltransferase, and class III deacetylase (sirtuin) inhibitors” (J Med Chem, 2008).

Molecules are shown by their SMILES. Calls of active or inactive are those of the source.

For test [1], the system named is U-937. The test is described as follows: Induction of apoptosis in human U937 cells at 25 uM after 30 hrs. The format is functional. An outline of the steps:
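Apoptosis read as caspase 3 activation by FACS, in U937 cells (RPMI, 10% fetal calf serum, 200000 cells/mL) exposed to 25 µM for 30 h.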

In test [2] the test system is U-937. Put plainly: Induction of granulocytic differentiation in human U937 cells assessed as CD11c expression at 0.5 uM after 30 hrs. Type of test: functional. The procedure, abridged: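 U937 cells treated for 30 h, then stained with PE-conjugated CD11c (PE mouse IgG1 as control) for 30 min at 4 °C in the dark and resuspended in PBS with PI (0.25 µg/mL). Read-out is percent CD11c-positive/PI-negative cells, with dead PI-positive cells excluded. Coloured compounds limited the top dose to 5 µM or lower.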

The target in test [3] is Protein arginine N-methyltransferase 1 (Homo sapiens) (UniProt Q99873). Put plainly: Inhibition of human recombinant PRMT1 assessed as histone H4 methylation at 50 uM.
The subject of test [4] is U-937. Put plainly: Inhibition of histone H3K4 methylation in human U937 cells at 50 uM after 24 hrs. Type of test: functional, cell-based. The procedure, abridged:
(§1)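 U937 cells treated at 50 µM for 24 h. Histones extracted with Triton buffer, then 0.2 M HCl overnight at 4 °C. 3–10 µg run on 15% SDS-PAGE and immunoblotted with anti-monomethyl-H3K4, monomethyl-H4R3 or dimethyl-H3R17 (1:500, overnight 4 °C), ECL detection. Loading controls: total H4 (H3K4), Ponceau Red (Arg marks).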

For test [5], the system named is U-937. The test is described as follows: Inhibition of histone H4R3 methylation in human U937 cells at 50 uM after 24 hrs. Type of test: functional, cell-based. An outline of the steps: as §1
Test [6] has as its target T1, NAD-dependent protein deacetylase sirtuin-1 (Homo sapiens) (UniProt Q96EB6).
T1 sequence (whole entry): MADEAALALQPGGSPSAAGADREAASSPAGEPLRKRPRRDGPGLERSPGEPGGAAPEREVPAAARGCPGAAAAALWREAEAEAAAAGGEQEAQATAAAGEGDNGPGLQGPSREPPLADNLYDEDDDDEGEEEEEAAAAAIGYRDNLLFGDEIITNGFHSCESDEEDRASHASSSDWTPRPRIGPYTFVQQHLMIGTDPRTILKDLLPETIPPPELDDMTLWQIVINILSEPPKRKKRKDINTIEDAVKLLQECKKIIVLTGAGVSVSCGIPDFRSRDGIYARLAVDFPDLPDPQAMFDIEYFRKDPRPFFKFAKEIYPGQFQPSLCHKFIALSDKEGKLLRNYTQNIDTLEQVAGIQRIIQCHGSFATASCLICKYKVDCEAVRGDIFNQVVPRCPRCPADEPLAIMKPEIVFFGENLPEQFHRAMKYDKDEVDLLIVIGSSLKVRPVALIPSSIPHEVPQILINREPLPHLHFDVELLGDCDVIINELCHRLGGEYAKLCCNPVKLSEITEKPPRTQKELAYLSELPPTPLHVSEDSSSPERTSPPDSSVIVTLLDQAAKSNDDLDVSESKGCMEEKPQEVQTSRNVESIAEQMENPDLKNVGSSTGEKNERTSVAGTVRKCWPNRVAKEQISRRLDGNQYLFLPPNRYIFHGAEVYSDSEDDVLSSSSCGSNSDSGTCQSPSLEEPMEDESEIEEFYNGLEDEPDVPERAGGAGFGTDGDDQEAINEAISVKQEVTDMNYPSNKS
The test is described as follows: Inhibition of human SIRT1 at 25 uM. An outline of the steps:
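Fluorescent two-stage assay. SIRT1 (1 U/well) or SIRT2 (5 U/well) with Fluor de Lys-SIRT1/2 substrate, NAD+ and compound at 25 µM, 37 °C for 2 h. Developer II containing nicotinamide then stopped the reaction and generated signal, read at ex 360/em 460 nm.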

Protein arginine N-methyltransferase 1 (Homo sapiens), sequence (Q99873 whole entry, looked up): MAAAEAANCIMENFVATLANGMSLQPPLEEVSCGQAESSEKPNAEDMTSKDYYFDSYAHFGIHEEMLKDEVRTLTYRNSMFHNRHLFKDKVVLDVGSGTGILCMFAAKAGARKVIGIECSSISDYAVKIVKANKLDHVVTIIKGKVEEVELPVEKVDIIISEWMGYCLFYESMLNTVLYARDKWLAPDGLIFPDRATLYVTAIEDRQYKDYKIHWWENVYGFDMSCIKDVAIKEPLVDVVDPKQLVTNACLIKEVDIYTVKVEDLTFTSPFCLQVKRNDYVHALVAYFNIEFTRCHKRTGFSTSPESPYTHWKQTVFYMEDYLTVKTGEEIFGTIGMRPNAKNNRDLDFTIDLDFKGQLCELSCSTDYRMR

Turning to `O=C1/C(=C/c2cc(Br)c(O)c(Br)c2)COC/C1=C\c1cc(Br)c(O)c(Br)c1`, the Activity in the test on U-937 [1] is reported as 27.9%; in the test with U-937 [2] it was 59%. In addition, the inhibition in test [3] worked out at 91%; in test [6], 62%. For the same compound, the result with U-937 [4] and with U-937 [5] was Active.

One may read the inhibition as the drop in the measured response relative to a control, in per cent.
